From PubChem BioAssay
M4 antag: antagonists of human muscarinic M4 receptor (CHRM4); P08173; CHO-hM4 cells, ACh EC80, Fluo-8 calcium fluorescence; inhibition, % at 3 µM; hit rate 0.73% among 360,000;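 active = inhibition above its plate's cutoff, the mean inhibition of sample wells plus 3 SD, cut at about 27% in these data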;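 also: 0% = acetylcholine EC80 with DMSO and 100% = DMSO without agonist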
Target sequence (P08173 whole entry, looked up): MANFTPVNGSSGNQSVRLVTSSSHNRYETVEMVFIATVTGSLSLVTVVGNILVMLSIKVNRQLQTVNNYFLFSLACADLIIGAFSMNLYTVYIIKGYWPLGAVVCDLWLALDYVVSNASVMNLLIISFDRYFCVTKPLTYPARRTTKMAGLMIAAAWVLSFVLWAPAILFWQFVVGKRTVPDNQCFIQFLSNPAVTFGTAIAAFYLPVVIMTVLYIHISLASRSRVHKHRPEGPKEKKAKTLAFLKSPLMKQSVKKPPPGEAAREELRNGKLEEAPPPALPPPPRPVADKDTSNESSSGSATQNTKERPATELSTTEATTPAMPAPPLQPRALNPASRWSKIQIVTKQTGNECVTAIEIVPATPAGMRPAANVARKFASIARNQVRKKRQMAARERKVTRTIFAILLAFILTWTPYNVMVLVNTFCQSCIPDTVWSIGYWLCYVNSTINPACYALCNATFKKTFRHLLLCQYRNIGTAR
M5 PAM: CHRM5 positive allosteric modulation; P08912; CHO-K1 hM5, Fluo-8 calcium, ACh EC20 PAM; 0% = ACh EC20, 100% = ACh EC100; activation, % at 3 µM; hit rate 0.3% among 360,000;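 active = activation above the run cutoff, the mean activation of all test compounds plus 3 SD, cut at about 18% in these data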
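Probe or stimulus: acetylcholine, EC20 level; Assay system: human M5 receptor in CHO-K1 cells; Schedule: compound preincubation 140 s before EC20 acetylcholine addition; Technique: intracellular calcium via Fluo-8 fluorescence; Dosing: single-point, 3 µM nominal; Read-out basis: percent activation from peak-over-basal fluorescence ratio, scaled EC20-to-EC100 acetylcholine; Repeats: one well per compound, no replicates.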
CHRM5 agonist: agonists of human muscarinic M5 receptor (CHRM5). AID 624037. P08912. activation, % at 3 µM. CHO-K1 hM5 cells, Fluo-8 calcium fluorescence; 0% DMSO wells, 100% maximal acetylcholine response. hit rate 0.19% among 360,000;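 active = activation above the run's mean over test compounds plus 3 SD, cut at about 23% in these data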;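 also: signal is peak over basal fluorescence ratio across the kinetic read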
M5 antag: blocks acetylcholine activation of human M5 receptor. P08912. CHO-hM5 cells, Fluo-8 calcium fluorescence, ACh EC80. inhibition, % at 3 µM. hit rate 0.59% among 360,000;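 active = inhibition above a per-plate cutoff, the mean of that plate's test compounds plus 3 SD, cut at about 27% in these data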;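 also: 0% = acetylcholine EC80 with DMSO and 100% = DMSO without agonist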
CHRM4 agonist: agonists of human muscarinic M4 receptor (CHRM4); P08173; CHO-K1 hM4/Gqi5, Fluo-8 calcium fluorescence; vehicle 0%, full acetylcholine response 100%; activation, % at 3 µM; hit rate 0.14% among 360,000; AID 624127;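 active = activation above the run mean over all test wells plus 3 SD, cut at about 32% in these data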;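 also: peak over basal fluorescence ratio per well then scaled between controls; 0% = DMSO wells and 100% = acetylcholine at EC100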
CHRM4 PAM: CHRM4 positive allosteric modulation; AID 624126; hit rate 0.4% among 360,000; activation, % at 3 µM; P08173; CHO-K1 hM4/Gqi5, Fluo-8 calcium fluorescence, ACh EC20; 0% = ACh EC20, 100% = maximal ACh;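 active = activation above its plate's cutoff, the mean activation of sample wells plus 3 SD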
* hit, by the source's call. Compounds with a hit are over-represented: about 1.8% of the library has one in this group of screens.

SMILES	M4 antag	M5 PAM	CHRM5 agonist	M5 antag	CHRM4 agonist	CHRM4 PAM
Nc1cc(=O)[nH]c(SCC(=O)NNC(=O)c2ccccc2)n1	-11.8	5.3	-3.2	-7.7	-0.3	16.3
Cc1nc2nc(SCC(=O)NCCCN3CCCCCC3)nn2c(C)c1Cc1ccccc1Cl	51.1*	-12.8	-10.3	-1.0	1.7	-11.5
CNc1nc(NCc2ccc(C)cc2C)c2sccc2n1	0.7	-7.5	4.8	12.0	7.0	-5.8
CN1CCC(N2CCN(C3CN(CCc4ccccc4)S(=O)(=O)C3)CC2)CC1 (stereo unspecified)	-3.5	-3.2	-0.4	4.1	-0.3	0.4
CCNC(=O)CC1C(=O)N(c2ccccc2)C(=O)N1CCOC (stereo unspecified)	2.7	-3.8	-3.3	0.1	1.6	0.1
Clc1ccc(-c2nnc3c4ccccc4nc(N4CCOCC4)n23)cc1Cl	-3.4	-9.6	1.4	6.2	8.9	-9.8
O=C(CN1C(=O)NC2(CCCc3ccccc32)C1=O)Nc1cccc(S(=O)(=O)N2CCCCC2)c1 (stereo unspecified)	5.8	-8.7	-3.8	13.4	1.2	-4.1
COc1cccc(-c2cc(C(=O)N3CCN(S(=O)(=O)c4ccc(Br)cc4)CC3)[nH]n2)c1	6.5	-3.2	-3.7	18.3	1.0	-0.1
C/C(=N\N(c1ccccc1)c1ccccc1)c1ccco1	-3.4	7.5	-1.2	-1.1	-1.6	16.7
Cc1ccc(NC(=O)c2ccccc2NS(=O)(=O)c2ccc(F)cc2)cc1S(=O)(=O)N1CCCCC1	9.1	-18.0	6.0	35.1*	10.5	-10.4
O=C(OCc1nnc(-c2ccccc2)o1)C1CC(=O)N(CCc2ccccc2)C1 (stereo unspecified)	-10.5	1.7	4.4	3.6	3.6	25.2*
CCN1CCN(c2ccc(NC(=O)c3cc4ccccc4cc3OC)cc2C)CC1	18.9	-42.0	-9.1	56.1*	6.6	-12.8
Cc1cnc(CNC(=O)c2ccc(OC3CCN(C(=O)C4CC4)CC3)cc2)cn1	-2.3	23.2*	16.9	0.1	3.5	17.9
COc1ccc(OC)c(C2=NOC(C(=O)N3CCCc4ccccc43)C2)c1 (stereo unspecified)	3.1	0.1	-3.3	3.6	2.3	-5.2
CCn1c(COc2ccc(C)cc2)nnc1SCC(=O)C(C)(C)C	-9.2	1.8	-1.3	-5.2	1.6	-1.7
O=c1c2ccccc2nnn1CSc1nnc(COc2ccc(Cl)cc2)n1Cc1ccco1	-18.9	0.3	-1.6	-3.1	1.6	8.1
O=C(NCc1ccccc1)c1ccc(CN2CCC(Cc3ccccc3)CC2)cc1	19.5	-16.5	-6.1	23.1	3.7	-16.9
N#C/C(=C\c1ccccc1)C(=O)Nc1nncs1	-10.2	0.1	1.8	-0.9	-0.5	-11.7
CC(=O)Nc1ccc(S(=O)(=O)Nc2nc(C)nc3sc(C)c(C)c23)cc1	-12.5	9.9	-1.7	-19.5	-0.9	21.3*
COc1cc(C2NC(=O)N(C)C(C)=C2C(=O)OCc2ccccc2)cc(Br)c1O (stereo unspecified)	-5.8	4.3	0.2	-9.6	3.0	14.4*
c1cnc2c(C3NCCc4c3[nH]c3ccccc43)cccc2c1 (stereo unspecified)	38.3*	-7.7	1.7	7.5	2.7	-14.3
CCOc1ccc2cc(S(=O)(=O)N3CCN(C)CC3)ccc2c1	-1.7	1.9	-5.8	1.9	3.6	15.0*
COc1cccc(NC(=O)CSCC(=O)O)c1	4.7	-2.9	1.2	2.9	0.1	32.7*
NC1=NC(=O)C(Cc2ccc(F)cc2)S1 (stereo unspecified)	-5.7	1.5	1.1	-0.8	0.6	3.4
Cn1cccc1/C=N/n1c(-c2ccco2)n[nH]c1=S	-0.8	-2.4	-1.5	1.3	1.2	1.9
SMILES	M4 antag	M5 PAM	CHRM5 agonist	M5 antag	CHRM4 agonist	CHRM4 PAM
Cc1occc1C(=O)N1CCCC(CCC(=O)NCc2ccc(F)c(F)c2)C1 (stereo unspecified)	-7.2	2.9	-2.0	1.9	2.2	2.0
Cc1cccc(NS(=O)(=O)c2cc(OCC(N)=O)c(C)cc2Cl)c1	-11.7	-9.2	27.5*	5.0	8.7	-2.1
CN(CCc1ccccc1)C(=O)c1cccc(NC(=O)Cc2cccc(NC(=O)C3CCCN(C(=O)C4CCCC4)C3)c2)c1 (stereo unspecified)	7.9	-5.4	-1.0	5.9	3.1	-5.8
COCCn1c(=NC(=O)/C=C/c2cccs2)sc2cc(NC(C)=O)ccc21	-1.5	-2.7	2.5	6.7	4.2	21.4*
O=Cc1ccc(-n2cncn2)cc1	9.1	-5.4	-1.0	18.4	2.1	-3.7
Cc1cc(C)n(-c2ccc(NC(=O)C3CCN(Cc4ccccn4)CC3)cc2)n1	-0.2	12.3	-2.2	2.9	1.6	21.9*
O=C(NC1CC2CCC(C1)N2C(=O)NCc1ccccc1)C1CC1 (stereo unspecified)	29.6*	2.2	-6.5	-3.1	0.9	-16.4
COc1ccccc1Oc1ncnc2c1cnn2-c1ccccc1	-2.2	-3.6	-6.3	11.6	0.4	-4.3
Cn1c(=O)c2c(nc(N3CCCCC3)n2CCSc2nc3ccccc3s2)n(C)c1=O	6.3	0.0	0.4	-4.8	0.7	37.5*
COc1ccc([C@@H]2C[C@H]3[C@@H](CN2S(=O)(=O)c2ccccc2)C(=O)C[C@@H](c2cccc(Cl)c2)N3S(=O)(=O)c2ccc(C)cc2)cc1	2.8	2.2	3.5	0.7	2.8	0.0
CCCCCc1nc2sc3c(c2c(=O)n1NC(=O)c1ccc([N+](=O)[O-])cc1)CC(C)(C)OC3	3.4	-15.9	0.4	33.9*	8.8	-12.9
COc1ccc(CN2C[C@@H](CO)O[C@@H](n3cnc4c(N5CCCC5)ncnc43)C2)cc1	-22.9	-3.1	-1.7	4.0	2.0	16.9*
Cc1ccc2oc(C(=O)NCCCN3CCOCC3)c(C)c2c1	-2.0	0.4	-4.7	5.6	0.5	-1.3
c1ccc(CC2CCN(c3ncnc4sccc34)CC2)cc1	20.4	-31.5	-0.9	37.9*	11.9	-22.6
COC(=O)c1cc2c(ccn2-c2ccc(F)cc2)n1Cc1cccc(OC)c1	-0.3	3.1	-0.6	-3.3	0.8	1.5
CC(C)NC(=O)Cc1ccc(Br)cc1	-3.5	-1.9	-3.0	1.1	1.1	10.2
O=C(CSc1ccccc1)NCC1(N2CCOCC2)CCCCC1	-0.6	0.6	-4.0	0.0	0.7	-5.5
CCOCCCN(C)C1CCN(C(=O)c2oc3ccccc3c2NC(=O)c2cccc([N+](=O)[O-])c2)CC1	-1.6	-3.1	-5.1	5.5	3.5	-7.5
Cc1ccnc(N/C=C(\C#N)c2nc(-c3cccc(Br)c3)cs2)c1	30.7*	-14.2	53.0*	21.2	135.1*	-12.2
CCOC(=O)c1c(-c2ccc(C)cc2)csc1NC(=O)/C(C#N)=C/c1ccc(O)c(OC)c1	2.0	8.1	5.2	-13.2	2.5	1.4
